{
  "source": "ChEMBL document CHEMBL1157658",
  "about": "“Structure-activity relationship of (N)-Methanocarba phosphonate analogues of 5'-AMP as cardioprotective agents acting through a cardiac P2X receptor” (J Med Chem, 2010)",
  "key": {"P2Y purinoceptor 1 [1]": {"biological_target": "T1, P2Y purinoceptor 1 (Homo sapiens, UniProt P47900)", "T1 sequence (P47900 whole entry)": "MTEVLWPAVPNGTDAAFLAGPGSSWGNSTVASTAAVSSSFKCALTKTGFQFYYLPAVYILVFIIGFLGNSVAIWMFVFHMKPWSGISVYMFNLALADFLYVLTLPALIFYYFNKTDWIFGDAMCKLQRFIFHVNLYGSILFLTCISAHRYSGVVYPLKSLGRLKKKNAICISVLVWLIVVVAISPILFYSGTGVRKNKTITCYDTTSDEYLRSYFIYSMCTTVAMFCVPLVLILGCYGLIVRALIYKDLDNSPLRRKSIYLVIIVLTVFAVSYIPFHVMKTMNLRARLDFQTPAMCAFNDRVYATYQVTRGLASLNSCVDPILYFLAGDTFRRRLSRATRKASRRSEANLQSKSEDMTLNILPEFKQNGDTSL", "assay": "Activation of human P2Y1 receptor expressed in human 1321N1 cells assessed as induction of calcium flux up to 10 uM by FLIPR assay", "format": "functional, cell-based", "procedure,_shortened": "(§1)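 1321N1 human astrocytoma cells stably expressing hP2Y1, grown overnight at 37 °C, 5% CO2 (to ~80% confluency), loaded with calcium-4 dye plus probenecid (no wash), 1 h at rt. Compounds diluted in Hank's buffer pH 7.2, tested up to 10 μM; FLIPR-Tetra at rt, ex 485/em 525 nm, duplicates. Response is peak fluorescence minus pre-exposure basal.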"}, "Mus musculus [2]": {"tested_on": "Mus musculus", "assay": "Cardioprotective effect in calsequestrin transgenic mouse model of severe cardiomyopathy and heart failure assessed as improvement of echocardiography-derived fractional shortening at 3.3 uM, sc administered per day via minipump measured after 28 days by transthoracic echocardiographic analysis", "format": "functional", "procedure,_shortened": "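CSQ-overexpressing transgenic mice (lethal heart failure near 3 months); analogue dissolved at 3.3 μM in sterile saline/PBS pH 7.4 (200 μL pump load), sterile-filtered, infused subcutaneously by mini-osmotic pump at 6 μL/day for 28 days; vehicle-infused CSQ controls. Under 1% isoflurane, M-mode echocardiography gave LVEDD, LVESD and FS ((LVEDD-LVESD)/LVEDD), averaged over >3 cardiac cycles; one-way ANOVA with post-test.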"}, "1321-N1": {"tested_on": "1321-N1", "assay": "Induction of calcium flux in human 1321N1 cells at 10 uM by FLIPR assay", "format": "functional, cell-based"}, "Mus musculus [3]": {"tested_on": "Mus musculus", "assay": "Cardioprotective effect in calsequestrin transgenic mouse model of heart failure assessed as increased shortening of heart septum and left ventricular free wall at 3.3 uM, sc administered per day via minipump measured after 28 days by transthoracic echocardiographic analysis", "format": "functional, organism-based", "procedure,_shortened": "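Calsequestrin-overexpressing transgenic mice (hypertrophy, lethal heart failure near 3 months). Compound at 3.3 μM in sterile saline/PBS pH 7.4, filter-sterilized, infused subcutaneously via osmotic minipump at 6 μL/day for 28 days; saline-infused controls. Under 1% isoflurane, M-mode echocardiography gave LVEDD, LVESD and FS = (LVEDD−LVESD)/LVEDD, averaged over >3 cardiac cycles; mean ± SE, one-way ANOVA with post-test.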"}, "P2Y purinoceptor 1 [4]": {"biological_target": "T1, P2Y purinoceptor 1", "assay": "Activation of human P2Y1 receptor expressed in human 1321N1 cells assessed as induction of calcium flux by FLIPR assay relative to 2-MeSADP", "format": "functional, cell-based", "procedure,_shortened": "as §1"}, "P2Y purinoceptor 1 [5]": {"biological_target": "T1, P2Y purinoceptor 1", "assay": "Agonist activity at human P2Y1 receptor expressed in human 1321N1 cells by PLC assay", "format": "functional, cell-based"}, "P2Y purinoceptor 1 [6]": {"biological_target": "T1, P2Y purinoceptor 1", "assay": "Activation of human P2Y1 receptor expressed in human 1321N1 cells assessed as induction of calcium flux by FLIPR assay", "format": "functional, cell-based"}},
  "note": "Active and inactive are the calls of the source. The rule behind the calls is not given here.",
  "data": [
    {"smiles": "CP(=O)(O)C[C@]12C[C@@H]1[C@@H](n1cnc3c(N)nc(Cl)nc31)[C@H](O)[C@@H]2O", "values": [
      {"measurement": "Activity", "setting": "P2Y purinoceptor 1 [1]", "result": "inactive"},
      {"measurement": "Activity", "setting": "Mus musculus [2]", "result": 15, "unit": "%"}
    ]},
    {"smiles": "Nc1nc(Cl)nc2c1ncn2[C@H]1[C@H](O)[C@H](O)[C@@]2(/C=C/P(=O)(O)O)C[C@H]12", "values": [
      {"measurement": "Activity", "setting": "P2Y purinoceptor 1 [1]", "result": "inactive"},
      {"measurement": "Activity", "setting": "Mus musculus [2]", "result": 12.12, "unit": "%"}
    ]},
    {"smiles": "CSc1nc(N)c2ncn([C@@H]3O[C@H](COP(=O)(O)OP(=O)(O)O)[C@@H](O)[C@H]3O)c2n1", "values": [
      {"measurement": "Activity", "setting": "1321-N1", "result": "inactive"}
    ]},
    {"smiles": "Nc1ncnc2c1ncn2[C@H]1[C@H](O)[C@H](O)[C@@]2(CP(=O)(O)O)C[C@H]12", "values": [
      {"measurement": "Activity", "setting": "P2Y purinoceptor 1 [1]", "result": "inactive"},
      {"measurement": "Activity", "setting": "Mus musculus [2]", "result": 16.23, "unit": "%"}
    ]},
    {"smiles": "Nc1nc(Cl)nc2c1ncn2[C@H]1[C@H](O)[C@H](O)[C@@]2(CCP(=O)(O)O)C[C@H]12", "values": [
      {"measurement": "Activity", "setting": "P2Y purinoceptor 1 [1]", "result": "inactive"},
      {"measurement": "Activity", "setting": "Mus musculus [2]", "result": 19.26, "unit": "%"}
    ]},
    {"smiles": "Nc1nc(Cl)nc2c1ncn2[C@H]1[C@H](O)[C@H](O)[C@@]2(CP(=O)(O)O)C[C@H]12", "values": [
      {"measurement": "Activity", "setting": "P2Y purinoceptor 1 [1]", "result": "inactive"},
      {"measurement": "Activity", "setting": "Mus musculus [3]", "result": "Active"},
      {"measurement": "Activity", "setting": "Mus musculus [2]", "result": 20.25, "unit": "%"}
    ]},
    {"smiles": "Nc1nc(Cl)nc2c1ncn2[C@H]1[C@H](O)[C@H](O)[C@@]2(COP(=O)(O)O)C[C@H]12", "values": [
      {"measurement": "%max", "setting": "P2Y purinoceptor 1 [4]", "result": 80, "unit": "%"},
      {"measurement": "EC50", "setting": "P2Y purinoceptor 1 [5]", "result": 1890, "unit": "nM"},
      {"measurement": "Activity", "setting": "Mus musculus [2]", "result": 15.47, "unit": "%"},
      {"measurement": "EC50", "setting": "P2Y purinoceptor 1 [6]", "result": 722, "unit": "nM"}
    ]},
    {"smiles": "Nc1ncnc2c1ncn2[C@H]1[C@H](O)[C@H](O)[C@@]2(/C=C/P(=O)(O)O)C[C@H]12", "values": [
      {"measurement": "Activity", "setting": "P2Y purinoceptor 1 [1]", "result": "inactive"},
      {"measurement": "Activity", "setting": "Mus musculus [2]", "result": 13.88, "unit": "%"}
    ]},
    {"smiles": "Nc1ncnc2c1ncn2[C@H]1[C@H](O)[C@H](O)[C@@]2(CCP(=O)(O)O)C[C@H]12", "values": [
      {"measurement": "Activity", "setting": "P2Y purinoceptor 1 [1]", "result": "inactive"},
      {"measurement": "Activity", "setting": "Mus musculus [2]", "result": 11.15, "unit": "%"}
    ]}
  ]
}
